Results reported in PubChem BioAssay.
Records with an inconclusive call do not appear. Active and inactive are the calls of the source.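 Rule for the calls, unless noted: active = cell viability at or below a set limit in both duplicate runs, the limit being the all-compound median minus 4 SD (cut at about 23% in these data, passing the limit was not always enough); inconclusive = no clear call, values can overlap the other calls; inactive = the rest.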

What was measured:
[1] = S. cerevisiae growth inhibition in permissive medium (OD615), pilot counter-assay for S. cerevisiae lifespan shortening project, permissive growth control (AID 705;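 active = growth inhibition above 25% in both replicates, a cutoff set 3 SD above the mean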); details: OD615, 24 h, at 10 µM, active compounds read high
In short: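 assay system = Saccharomyces cerevisiae strain carrying genetically modified DeaD replicative-lifespan system | technique = absorbance (optical density) at 615 nm | buffer or medium = permissive raffinose/galactose medium | timing = cells pre-grown 4 h, then 24 h compound exposure, 30 °C humidified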

[2] = S. cerevisiae growth inhibition in restrictive medium, OD615, pilot screen, restrictive growth control, yeast lifespan reduction project (AID 706;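 active = growth inhibition above a set limit, 3 SD over mean compound inhibition, in both replicates, cut at about 43% in these data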;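 note: modified DeaD lifespan yeast strain shifted to restrictive glucose medium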); details: OD615, 48 h, at 10 µM, active compounds read high
In short: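 System: modified S. cerevisiae. Buffer or medium: CSMM-D glucose medium. Incubation: 4 h pre-growth plus 48 h compound exposure, 30 °C. Detection: absorbance (optical density) measured at 615 nm.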

[3] = doxorubicin toxicity protection in MRP-1 cells – H69AR cells, CellTiter-Glo, duplicate, MRP-1 activator project, pilot screen (AID 807;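 active = viability increase at or above a cutoff of the median across tested compounds plus 3 SD, cut at about 8.5% in these data, passing the limit was not always enough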;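 note: compound pretreatment 18-22 h then 72 h combined with doxorubicin; 0% = doxorubicin alone and 100% = vehicle without doxorubicin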); details: H69AR viability with doxorubicin, CellTiter-Glo luminescence; at 10 µM; active compounds read high
[4] = viability of HCT116 without oncogenic beta-catenin – human colon tumor cells, pilot screen (AID 823); details: HCT116 beta-catenin knockout viability, CellTiter-Glo, 60 h; at 10 µM; active compounds read low;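 note: 0% = wells killed by 20 µM Hyamine and 100% = untreated DMSO cell wells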
[5] = viability of PTEN-null HCT116 cells – cell-based, HCT116 clonal line, CellTiter-Glo, pilot screen (AID 824;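 active = viability at or below 27.92% in each of two runs, the all-compound median minus 4 SD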;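 note: 0% = 20 µM Hyamine control and 100% = vehicle cell control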); details: HCT116 PTEN-deleted viability, 60 h, at 10 µM, active compounds read low
[6] = RAM pathway blockade in budding yeast – dse1pr::URA3 reporter, 5-FOA selection, pilot screen (AID 869;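 active = inhibition over a set limit, the all-compound mean plus 3 SD, in both replicate runs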;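 note: 0% = DMSO wells with no growth and 100% = 10 µM 1-NA-PP1 with full growth; RAM network block rescues cells from 5-FOA so hits raise OD615 growth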); details: S. cerevisiae dse1pr::URA3 5-FOA growth, OD615, 2 d; at 10 µM; active compounds read high; strain carries analog-sensitive mutant Cbk1 kinase
[7] = RAM signaling pathway blockade in yeast – S. cerevisiae, Pdr1DBD-CYC8 efflux-inhibited sensitized strain, primary screen (AID 1298;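 active = RAM network inhibition above 8.4% in each of two replicates, 3 SD over the compound average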;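 note: 0% = DMSO untreated cells without growth and 100% = 10 µM 1-NA-PP1 full growth; higher means more yeast growth rescued from 5-FOA killing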); details: S. cerevisiae cbk1-as DSE1-URA3 strain, 5-FOA growth OD615, 2 d; at 50 µM; active compounds read high

COc1ccccc1NC(=O)CCNC(=O)Cn1ccc2ccccc2c1=O
inactive: growth inhibition [1] -12.7% | growth inhibition [2] -11.8% | viability increase [3] -1.84% | viability [4] 96.6% | viability [5] 93.3% | inhibition [6] 0.74% | RAM network inhibition [7] 3.6%

COc1ccc(NC(=O)CCS(=O)(=O)c2cccc3nonc23)c(OC)c1
inactive: growth inhibition [1] -4.67% | growth inhibition [2] -11.7% | viability increase [3] -2.54% | viability [4] 96.2% | viability [5] 93.8% | inhibition [6] 0.51% | RAM network inhibition [7] 2.06%

COc1ccccc1Nc1nc(N)nc(CN2CCOCC2)n1
inactive: growth inhibition [1] -12.9% | growth inhibition [2] -6.13% | viability increase [3] -0.98% | viability [4] 108% | viability [5] 101% | inhibition [6] 0.845% | RAM network inhibition [7] 3.74%

Cc1c(C(=O)NCc2ccc3c(c2)OCO3)oc2ccccc12
inactive: growth inhibition [1] 1.35% | growth inhibition [2] 16% | viability increase [3] -0.04% | viability [4] 108% | viability [5] 98.9% | inhibition [6] -0.54% | RAM network inhibition [7] 5.64%

CCOC(=O)CNc1c(N2CCN(c3ccccn3)CC2)c(=O)c1=O
inactive: growth inhibition [1] 2.94% | growth inhibition [2] 13.8% | viability increase [3] -1.12% | viability [4] 110% | viability [5] 102% | inhibition [6] 1.91% | RAM network inhibition [7] -0.36%

COc1ccc(C(=O)N2CCN(c3ccc(C)cc3C)CC2)cc1OC
inactive: growth inhibition [1] -12.4% | growth inhibition [2] -0.18% | viability increase [3] 3.24% | viability [4] 72.9% | viability [5] 85.7% | inhibition [6] 1.66% | RAM network inhibition [7] 2.92%

COc1cc(OC)c(C2N(c3ccc(Cl)cc3)C(=O)C3CCCN32)cc1OC (stereo not drawn)
inactive: growth inhibition [1] -2.8% | growth inhibition [2] -2.08% | viability increase [3] -2.63% | viability [4] 105% | viability [5] 96.7% | inhibition [6] 2.59% | RAM network inhibition [7] 3.82%

Cc1ccccc1NC(=O)c1ocnc1C
inactive: growth inhibition [1] -1.01% | growth inhibition [2] -8.43% | viability increase [3] -1.48% | viability [4] 101% | viability [5] 92.3% | inhibition [6] 0.18% | RAM network inhibition [7] 4.25%

O=C(NC1CCCCCCC1)C1CCC(CNc2c(N3CCCC3)c(=O)c2=O)CC1 (stereo not drawn)
inactive: growth inhibition [1] -6.82% | growth inhibition [2] 0.64% | viability increase [3] 0.87% | viability [4] 91.6% | viability [5] 96% | inhibition [6] 0.85% | RAM network inhibition [7] 4.83%

COC(=O)c1cc(NC2c3ccccc3C(=O)N2c2ccc(Cl)cn2)cc(C(=O)OC)c1 (stereo not drawn)
inactive: growth inhibition [1] -20.1% | growth inhibition [2] -16.2% | viability increase [3] 0.19% | viability [4] 71.2% | viability [5] 64.4% | inhibition [6] 1.5% | RAM network inhibition [7] 4.41%

O=C(O)CC1C(=O)NCCN1CCCc1ccccc1 (stereo not drawn)
inactive: growth inhibition [1] -11.4% | growth inhibition [2] -8.64% | viability increase [3] -0.23% | viability [4] 97.8% | viability [5] 97.9% | inhibition [6] 0.455% | RAM network inhibition [7] -1.48%

C=CCNC(=O)c1cnc2n(c1=O)CCS2
inactive: growth inhibition [1] 5.17% | growth inhibition [2] 5.46% | viability increase [3] 2.16% | viability [4] 103% | viability [5] 109% | inhibition [6] 1.68% | RAM network inhibition [7] -1.87%

Cc1nc2sc(C(c3ccccc3)N3CCN(CCO)CC3)c(O)n2n1 (stereo not drawn)
inactive: growth inhibition [1] -5.65% | growth inhibition [2] -2.6% | viability increase [3] -1.6% | viability [4] 106% | viability [5] 98.6% | inhibition [6] 1.32% | RAM network inhibition [7] 4.51%

COc1cc(C(=O)Nc2cc(-c3nc4cc(C)ccc4o3)ccc2C)cc(OC)c1OC
inactive: growth inhibition [1] 3.69% | growth inhibition [2] 8.25% | viability increase [3] -2.34% | viability [4] 97% | viability [5] 95.2% | inhibition [6] 0.43% | RAM network inhibition [7] -0.15%

CC(C)(C)NC(=O)Cn1c(=O)oc2cc(S(=O)(=O)N3CCc4ccccc43)ccc21
inactive: growth inhibition [1] 0.45% | growth inhibition [2] -12.1% | viability increase [3] -3.16% | viability [4] 90% | viability [5] 89.5% | inhibition [6] 0.05% | RAM network inhibition [7] 7.21%

CCCCn1c(=O)[nH]c2ccccc21
inactive: growth inhibition [1] -4.76% | growth inhibition [2] -21.1% | viability increase [3] -1.44% | viability [4] 106% | viability [5] 104% | inhibition [6] 1.69% | RAM network inhibition [7] 2.05%

O=C(C1CCCN(S(=O)(=O)c2cccc3cccnc23)C1)N1CCc2ccccc21 (stereo not drawn)
inactive: growth inhibition [1] -2.7% | growth inhibition [2] -3.75% | viability increase [3] -5.63% | viability [4] 68.7% | viability [5] 66.7% | inhibition [6] 1.5% | RAM network inhibition [7] 3.58%

c1ccc(-c2nnc(-c3ccccn3)nn2)nc1
inactive: viability increase [3] 0.07% | viability [4] 68.2% | viability [5] 83% | inhibition [6] -0.025% | RAM network inhibition [7] -3%
active: growth inhibition [1] 34.5% | growth inhibition [2] 88.1%

C=CCn1c(SCCCC)nc(O)cc1=O
inactive: growth inhibition [1] 1.55% | growth inhibition [2] 8.79% | viability increase [3] -0.11% | viability [4] 105% | viability [5] 102% | inhibition [6] 0.02% | RAM network inhibition [7] -0.21%

CCOc1cc2c(cc1OCC)C(c1ccc(O)c(OC)c1)NCC2 (stereo not drawn)
inactive: growth inhibition [1] -5.95% | growth inhibition [2] -11.5% | viability increase [3] -3.12% | viability [4] 75.3% | viability [5] 81.6% | inhibition [6] 2.12% | RAM network inhibition [7] 1.63%

CCN(CC)S(=O)(=O)c1ccc(C(=O)Nc2ccc(OCC(=O)N3CCOCC3)cc2)cc1
inactive: growth inhibition [1] -6% | growth inhibition [2] -11% | viability increase [3] 0.35% | viability [4] 86.6% | viability [5] 95.4% | inhibition [6] 0.185% | RAM network inhibition [7] 4.45%

COCCN1C=C(C(=O)OC)C(c2ccc(OC)c(OC)c2)C(C(=O)OC)=C1
inactive: growth inhibition [1] -4.43% | growth inhibition [2] -9.06% | viability increase [3] -0.95% | viability [4] 98% | viability [5] 100% | inhibition [6] 1.43% | RAM network inhibition [7] -0.97%

Cc1ccc2cc(-c3noc(C4CCCCC4)n3)c(=O)[nH]c2c1
inactive: growth inhibition [1] -10.9% | growth inhibition [2] -13% | viability increase [3] -2.36% | viability [4] 112% | viability [5] 104% | inhibition [6] 3.56% | RAM network inhibition [7] 4.76%

CCn1cc(S(=O)(=O)CC(=O)Nc2cc(C)ccc2C)c2ccccc21
inactive: growth inhibition [1] -10.1% | growth inhibition [2] -1.18% | viability increase [3] -0.93% | viability [4] 105% | viability [5] 82.5% | inhibition [6] 2.07% | RAM network inhibition [7] 3.99%
